Mac1 fbg enh – enhancers of CD11b/CD18 adhesion to fibrinogen, primary screen, K562 cells, luminescence; Integrin beta-2 (Homo sapiens) + Integrin alpha-M (Homo sapiens), P05107+P11215; ATPlite luminescence; activation, % at 10 µM; 93,000 compounds, 0.07% hits; AID 1499, 2009;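 active = 10 µM primary screen giving 50% or more activity, confirmed by 40% or more on retest at that dose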
Rev-RRE block – HIV-1 Rev-RRE binding inhibitors, primary screen, biochemical, FRET, protein-RNA interaction; P05866; Rev peptide-RRE RNA binding; inhibition, % at 8 µM; 97,000 compounds, 0.79% hits;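 active = inhibition above the screen-wide mean plus 3 SD, cut at about 35% in these data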;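 note: 0% = median DMSO wells and 100% = median Neomycin B control wells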
Target sequence (P05866 whole entry, looked up): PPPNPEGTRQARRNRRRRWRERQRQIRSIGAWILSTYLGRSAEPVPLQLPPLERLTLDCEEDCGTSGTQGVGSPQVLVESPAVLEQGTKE
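Test system: labelled RRE RNA duplex and labelled Rev peptide. Times: 5 min compound–RNA preincubation, then 15 min with peptide, 25 °C. Doses: single-dose 8 µM. Measured by: FRET, excitation 480 nm, emission 540 nm donor and 671 nm acceptor. Measure: % inhibition of FRET ratio versus controls.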
Smad3 inh – Smad3/FoxH1 peptide binding inhibitors, primary screen, biochemical, TR-FRET; Mothers against decapentaplegic homolog 3 (Homo sapiens), P84022; TR-FRET Smad3/Dy647-FoxH1 peptide binding, europium anti-His; inhibition, % at 25 µM; 88,000 compounds, 0.29% hits;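 active = compounds that reduce the energy-transfer binding signal between the protein and its labelled peptide by more than half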;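 note: 0% = Smad3 plus labelled peptide maximal FRET and 100% = peptide-only background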
Target sequence (P84022 whole entry, looked up): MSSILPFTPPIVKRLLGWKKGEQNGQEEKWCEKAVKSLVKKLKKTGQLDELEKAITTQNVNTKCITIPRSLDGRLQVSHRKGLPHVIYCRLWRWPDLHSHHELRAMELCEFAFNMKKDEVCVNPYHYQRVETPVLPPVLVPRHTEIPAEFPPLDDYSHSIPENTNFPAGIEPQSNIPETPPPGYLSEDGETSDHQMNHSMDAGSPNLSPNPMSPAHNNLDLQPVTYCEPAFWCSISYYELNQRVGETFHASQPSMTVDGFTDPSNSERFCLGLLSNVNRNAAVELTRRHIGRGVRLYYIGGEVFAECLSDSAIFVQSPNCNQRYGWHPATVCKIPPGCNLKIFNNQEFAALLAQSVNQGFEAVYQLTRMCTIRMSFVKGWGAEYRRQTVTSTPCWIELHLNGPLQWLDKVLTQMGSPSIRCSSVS
Phagocyt inh – inhibitors of macrophage phagocytosis, primary screen, imaging, J774A.1 cells, IgG beads. J774A.1 macrophage IgG-bead phagocytosis. inhibition, % at 5 µM. 110,000 compounds, 0.07% hits;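 active = inhibition above the mean of the plate negative controls plus 5 SD, cut at about 13% in these data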;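 note: phagocytic index as fraction of beads internalized from green versus red external bead signal; plate controls were DMSO negative control for no effect and cytochalasin-D positive control for full effect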
Mac1 fbg inh – inhibitors of CD11b/CD18 adhesion to fibrinogen, primary screen, K562 cells, luminescence; ATPlite luminescence; Mn2+ added to activate the integrin; inhibition, % at 10 µM; Integrin beta-2 (Homo sapiens) + Integrin alpha-M (Homo sapiens), P05107+P11215; 93,000 compounds, 0.54% hits;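 active = primary inhibition of 50% or more at 10 µM, then 40% or more on retest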
EphB4 antag – EphB4-ephrin-B2 interaction antagonists, primary screen, biochemical, TNYL-RAW peptide probe, fluorescence polarization; Ephrin type-B receptor 4 (Homo sapiens), P54760; EphB4 LBD / TNYL-RAW-Alexa532 peptide; inhibition, % at 7 µM; 97,000 compounds, 0.15% hits; AID 720, 2007;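 active = inhibition above the screen-wide mean inhibition plus 3 SD, cut at about 15% in these data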;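 note: 0% = DMSO wells and 100% = excess unlabeled TNYL-RAW peptide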
Starred values were filed as active, the others as inactive; · = no result shown; + = active, no number; [ ] = dose if it differs, or a comment. Rows were chosen to be rich in hits. Some 1.3% of all compounds tested hit in one or more screens of this group.

SMILES | Mac1 fbg enh | Rev-RRE block | Smad3 inh | Phagocyt inh | Mac1 fbg inh | EphB4 antag
CC1CCN(C(=O)CCc2ccc(S(=O)(=O)NC(C)(C)C)cc2)CC1 | -1 | 5 | 2 | -1 | -4 | 1
NCCc1nc(-c2nc(C(=O)O)cs2)cs1 | · | · | -6 | · | · | ·
Cc1oc(C)c2c(=O)ccc3c(c12)OC(N)=C(C#N)C3c1ccccc1 (centres undefined) | 9 | 60* | 6 | 0 | 0 | 0
Cc1cc(/C=C2\SC(=S)NC2=O)c(C)n1C | -6 | 54* | · | 1 | 9 | 7
Cc1nc([N+](=O)[O-])c(Br)n1CC(=O)c1ccc2ccccc2c1 | 2 | 10 | 5 | + | -18 | 3
O=C(O)Cc1cccnc1 | · | · | -1 | · | · | ·
CCCCNS(=O)(=O)c1ccc(S(=O)(=O)NCc2ccncc2)cc1 | · | 5 | -6 | · | · | 2
O=c1nc2n(c3sc4c(c13)CCC4)Cc1ccccc1-2 | · | · | -1 | · | · | ·
CCN(CC)c1ccc(/C=C2\CCC(/C=C(\C#N)C(=O)Nc3ccccc3F)=C2N2CCOCC2)cc1 | 9 | · | · | +[fluoresces] | 59 | ·
CCOc1ccc(C(CCc2ccccc2)NC(=O)c2ccccc2OC)cc1OCC (centres undefined) | 2 | -2 | · | 2 | 6 | 6
COc1ccc(C2C(C(=O)c3cccs3)=C(O)C(=O)N2c2nncs2)cc1 (centres undefined) | 0 | 102*[fluorescence artefact?] | 3 | 1 | -12 | -9
CCCCOc1[nH]c2nc(-c3ccco3)n(Cc3ccco3)c(=N)c2c1C#N | 1 | 55* | 7 | 0 | -26 | 2
CCN1CC=C2C(C#N)=C(N)C(C#N)(C#N)C(CCc3ccccc3)C2C1 (centres undefined) | -3 | 86*[fluorescence artefact?] | -4 | -1 | -1 | -5
CC(=O)[C@]1(O)CC[C@@H]2[C@H]3C[C@@H](C)C4=CC(=O)CC[C@@]4(C)[C@@H]3[C@@H](O)C[C@]21C | · | · | 34 | · | · | ·
O=C(Nc1ccc2c(c1)OCO2)C1CC(c2ccc(F)cc2)=NO1 (centres undefined) | 0 | 6 | 1 | -1 | -20 | 20*
COc1cc2ccc([C@H](C)NCC#N)cc2cc1OC | · | · | 6 | · | · | ·
CCOC(=O)c1c(NC(=O)CSc2nnc(C)s2)sc2c1CCN(C)C2 | -2 | 40* | 5 | -1 | -5 | -3
CCC1=C(C[C@H]2NCCc3ccccc32)C[C@H]2c3cc(OC)c(OC)cc3CCN2C1 | · | · | 5 | · | · | ·
CCOC(=O)NC(=O)CSc1nc(C)cc(C(F)(F)F)c1C#N | 0 | 42* | 7 | -2 | -8 | -6
CC(C)/C(=N\[N+](C)(C)C)c1ccccc1 | · | · | 3 | · | · | ·
CN1Cc2sc(N)c(C#N)c2CC1(C)C | -5 | 77* | 10 | 2 | -3 | -3
NC1(C(=O)NC2(C(=O)O)CCCC2)CCCC1 | · | · | -6 | · | · | ·
Cc1ccc(O)c(Sc2cc(C)ccc2O)c1 | 0 | 1 | -4 | -3 | 29 | 3
O=C(Nc1ccccc1)Nc1cccc(Cl)c1 | -2 | 5 | 6 | -1 | 14 | 0
CCOC(=O)C1=C(CSc2nc3c(cc2C#N)CCC3)OC(N)=C(C#N)C1c1ccccc1 (centres undefined) | · | 21 | -2 | · | · | 6
SMILES | Mac1 fbg enh | Rev-RRE block | Smad3 inh | Phagocyt inh | Mac1 fbg inh | EphB4 antag
Nc1cc(=O)[nH]c(SCc2ccc(Cl)cc2)n1 | 0 | 10 | 12 | -2 | 4 | 2
O=C(O)/C=C/C=C/c1ccc2c(c1)OCO2 | · | · | -8 | · | · | ·
C=CCn1c(C)c(C(C)=O)c(N2CCCC2)nc1=S | -5 | 10 | -1 | -1 | -2 | -6
COc1ccc(-c2cc([C@H](O)[C@@H]3CCCCN3)c3ccccc3n2)cc1 | · | · | 12 | · | · | ·
CN(C)c1nccc(Nc2ccccc2)c1C#N | -2 | -2 | -10 | -1 | 14 | 16*
COc1ccccc1NS(=O)(=O)c1cc([N+](=O)[O-])ccc1N/N=C/c1c(C)[nH]c2ccccc12 | 4 | 66*[fluorescence artefact?] | · | 0 | 6 | 2
N#C/C=C(/N)N1CCN(c2ccc(Cl)c(Cl)c2)CC1 | -2 | 4 | · | -1 | 4 | 4
CN(C)CCN(Cc1ccccc1)c1nccc(N(C)C)c1C#N | -2 | -1 | 10 | 0 | 19 | -3
CN(C)c1ccc(/C=C/C(=O)c2cccc(Br)c2)cc1 | · | 131*[fluorescence artefact?] | · | · | · | 1
c1cc(CSSCc2ccncc2)ccn1 | · | · | 39 | · | · | ·
O=[N+]([O-])c1cccc(S(=O)(=O)Nc2nc3ccccc3nc2Nc2cccc(S(=O)(=O)N3CCCCC3)c2)c1 | 4 | · | · | -4 | 98* | ·
CCN(CC)C(=O)c1sc2nc(-c3cccs3)cc(-c3ccc(Cl)cc3)c2c1N | · | 14 | 12 | · | · | -3
Cc1ccc(C2C(/C=C3/SC(=S)NC3=O)=C(c3cccs3)Oc3ccccc32)cc1 (centres undefined) | 2 | 6 | 7 | 0 | 78* | 0
CCn1nc([N+](=O)[O-])c(C(C#N)c2nc3cc(C(F)(F)F)ccc3s2)c(Cl)c1=O (centres undefined) | -8 | 0 | · | 0 | 94* | -4
S[C@@H]1CCCN(Cc2ccccc2)C1 | · | · | 56* | · | · | ·
Cc1c(C)n(CC(O)CN2C(=O)c3ccccc3S2(=O)=O)c2ccccc12 (centres undefined) | 1 | 1 | 6 | 4 | -1 | -7
CCOC(=O)c1ccc2[nH]cc(C(C)=O)c(=O)c2c1 | · | 53* | 11 | · | · | -3
O=C(O)[C@@H]1[C@H](C(=O)Nc2ccccc2)[C@@H]2C=C[C@H]1O2 | · | · | 9 | · | · | ·
CN(C)/C=C(\C#N)c1nc2ccccc2[nH]1 | 1 | 10 | -11 | · | -2 | 3
CCCCC[C@@H](O)[C@@H]1C(=O)O[C@@H](C)[C@@H](O)C=C/C=C\C=CC=C/C=C(/C)[C@H](O)C[C@H](O)C[C@H](O)C[C@H](O)C[C@H](O)C[C@H](O)C[C@@H]1O | · | · | 2 | · | · | ·
NCCSCc1ccccc1Cl | · | · | 0 | · | · | ·
COC1=C(c2ccccc2)C(=O)c2ccccc2C1=O | · | · | · | -3 | · | ·
CCN1C=C(Cc2ccc(OC)cc2)C2=C(C1)C(c1ccc(OC)cc1)C(C#N)=C(N)O2 (centres undefined) | -3 | 40* | · | · | 10 | -2

Compound activity as filed in PubChem.
